Assay outcomes as filed in PubChem.
Only some compounds are listed: those with a hit (about 1.6% of all), similar ones and a draw of the others.
HDAC3 inh: HDAC3 deacetylase inhibitors, primary screen, biochemical, fluorescence, cell-free homogeneous. Histone deacetylase 3 (Homo sapiens), O15379. recombinant HDAC3, fluorogenic peptide/trypsin coupled. inhibition, % at 8.3 µM. actives 0.15% (n = 320,000); in the data active means inhibition above about 26%, passing the limit was not always enough; inconclusive means no clear call, values can overlap the other calls
JMJD2C inh: inhibitors of GASC-1 histone demethylase, primary screen, biochemical, fluorescence, DELFIA europium. actives 0.069% (n = 330,000). GST-JMJD2C(1-420) H3K9me3 demethylation. AID 2099, 2009. inhibition, % at 2.35 µM. Lysine-specific demethylase 4C (Homo sapiens), Q9H3R0;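 active means more than half of a compound's replicate wells show inhibition beyond 50%, single wells judged on their own value; inconclusive means some, but no more than half, of replicates pass 50% inhibition; inactive means no replicate passes 50% inhibition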;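 further: signal counts dimethyl H3K9 product captured on neutravidin plate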
Target sequence (Q9H3R0 1-420 limits assumed): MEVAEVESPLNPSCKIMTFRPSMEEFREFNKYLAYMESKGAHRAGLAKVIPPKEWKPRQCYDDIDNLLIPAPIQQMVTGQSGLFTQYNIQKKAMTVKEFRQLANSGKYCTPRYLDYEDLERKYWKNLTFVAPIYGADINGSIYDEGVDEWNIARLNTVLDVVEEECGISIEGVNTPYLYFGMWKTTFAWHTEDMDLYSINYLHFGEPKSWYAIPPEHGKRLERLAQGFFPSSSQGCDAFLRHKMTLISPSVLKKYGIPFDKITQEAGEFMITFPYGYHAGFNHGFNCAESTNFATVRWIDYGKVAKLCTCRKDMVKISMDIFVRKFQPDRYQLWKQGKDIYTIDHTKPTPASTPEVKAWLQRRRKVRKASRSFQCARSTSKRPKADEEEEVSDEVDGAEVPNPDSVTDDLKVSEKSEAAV
Pemphigus Ab inh: inhibitors of pemphigus antibody binding to DSG3, primary screen, biochemical, bead-based, flow cytometry, scFv-GFP | Desmoglein-3 (Homo sapiens), P32926 | DSG3-coupled beads, scFv-anti-DSG3-GFP binding; stronger effect = lower value | binding (percent of control), % at 10 µM | actives 0.48% (n = 310,000) | AID 588358, 2011;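 active means binding more than 3 SD below its plate's average and above zero; inconclusive means below that plate limit but binding exactly zero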;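 further: hits lower antibody fragment binding to DSG3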
T cell HTS: modulators of CD8 T cell-vesicle binding, primary screen, mouse 2C CD8+ T cells, flow cytometry. 2C CD8+ T cell-vesicle binding; stronger effect = lower value. actives 0.068% (n = 330,000). response (vesicle binding), % at 7 µM;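 active means response, share of CD8 T cells binding vesicles, and their 90th percentile fluorescence all below set limits, cut at about 80% in these data, passing the limit was not always enough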;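 further: values below 100% mean blocked vesicle binding to the CD8+ T cells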
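Benchmarks: naked versus QL9-loaded vesicles / Assay system: purified 2C TCR transgenic mouse naive CD8+ T cells / Technique: high-throughput flow cytometry with anti-B7-1 and anti-CD8 staining / Timing: Cell–vesicle co-incubation 1.5 h at 37 °C, staining 20 min on ice / Read-out: percent CD8+ FL2 mean versus row control / Probe or stimulus: QL9-loaded Drosophila micro-vesicles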
Arr AP2 block: inhibitors of beta-arrestin/AP2 binding, primary screen, biochemical, GPCR trafficking, flow cytometry. FITC-arrestin peptide / GST-AP2 beads; AP2 beta2 appendage carries R879A mutation. inhibition, % at 10 µM. AID 504490, 2011. beta-arrestin 1 C-terminal peptide binding to AP2 beta2-adaptin appendage (human). actives 0.31% (n = 340,000);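 active means inhibition above a set limit, near 3 SD of compounds lacking own fluorescence, cut at about 54% in these data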
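Assay system: GST-AP2 R879A bound to glutathione beads, E. coli-expressed; Medium: PBS with 0.05% Tween 20 and 0.1% BSA; Also added: fluorescein-tagged arrestin peptide at 50 nM final; Timing: 12 min plus 1 h, RT; Measured by: flow cytometry, FL1 (488/535 nm); Evaluation: percent drop in bead-associated FITC signal.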
LANA-H2B inh: blockers of LANA interaction with H2A/H2B – biochemical, FP readout, HTS, primary screen | Protein LANA1 (Human herpesvirus 8 type P (isolate GK18)), Q9QR71 | cell-free LANA-H2A/H2B peptide, fluorescence polarization | inhibition, % (test concentration not listed) | actives 0.6% (n = 320,000) | AID 2629, 2010; in the data active means inhibition mostly above about 10%, no sharp cut-off; inactive means mostly below about 6.7%
Each line names hits and unclear results; the compound was inactive in the other large screens; ! = not confirmed by another sample.

Cc1csc(=Nc2ccccc2)n1C	none
Cc1cc(=O)oc2cc(OC(=O)CCCCCN3C(=O)c4ccccc4C3=O)ccc12	none
O=CN/C=C/c1cc(O)ccc1O	Pemphigus Ab inh 77.7 (no result: JMJD2C inh)
CC1=Nc2ccccc2N=C(NC(=O)c2ccccc2)C1c1ccccc1 (stereo not drawn)	HDAC3 inh 34
CCN1CCN(c2nc(N)c([N+](=O)[O-])c(Nc3ccc(C)c(C)c3)n2)CC1	none
CCOc1ccccc1NC(=O)CSc1nc2ccccc2c(=O)n1CC1CCCO1 (stereo not drawn)	none (no result: Pemphigus Ab inh)
NC(=O)c1ccc(Oc2ccc3c(c2)CCC3)c([N+](=O)[O-])c1	none
CN(C(=O)c1ccc(NC(=O)Cc2ccc(NC(=O)C3CCN(C(=O)c4ccccc4)CC3)cc2)cc1)C1CC1	JMJD2C inh 58
COc1ccc(C2c3c(n[nH]c3C)CC(C)(O)C2C(C)=O)cc1OC (stereo not drawn)	LANA-H2B inh 10 (no result: Pemphigus Ab inh)
O=C(COC(=O)CN1C(=O)c2ccccc2C1=O)Nc1ccccc1C(F)(F)F	Pemphigus Ab inh 84 (no result: HDAC3 inh, JMJD2C inh, T cell HTS, Arr AP2 block, LANA-H2B inh)
Oc1ccc(/C=N/Nc2ccnc3cc(Cl)ccc23)cc1O	none
CN1[C@@H]2CC[C@H]1CC(OC(=O)C(CO)c1ccccc1)C2 (stereo partly drawn)	LANA-H2B inh 36! (no result: T cell HTS)
C[C@H]1CN([C@@H](C)CO)C(=O)CCCn2nncc2CO[C@H]1CN(C)C(=O)c1ccc2ccn(C)c2c1	none (no result: HDAC3 inh, JMJD2C inh, T cell HTS, Arr AP2 block, LANA-H2B inh)
CCOc1ccc(OCC)c(NS(=O)(=O)c2ccc3c(c2)n(C)c(=O)c(=O)n3C)c1	none
CCC(CO)[n+]1c(C)cc(/C=C2\Sc3ccccc3N2Cc2ccccc2)cc1C (stereo not drawn)	HDAC3 inh 26
O=C(Nc1ncccc1O)c1ccc2c(c1)OCO2	HDAC3 inh 86
CN1CCN(c2ccccc2NC(=O)c2ccc([N+](=O)[O-])o2)CC1	none
O=C(O)CC/C(=N/NC(=O)CNC(=O)c1ccc2c(c1)OCCO2)c1ccccc1	none (no result: Pemphigus Ab inh)
CCCC(=O)Nc1ccccc1NC(C)=O	LANA-H2B inh 18 (no result: Pemphigus Ab inh)
COc1ccccc1/C=C/C(=O)OCC(=O)c1cc(C)n(C)c1C	LANA-H2B inh active
COc1cccc(N2CCN(Cc3nnnn3C3CCCCC3)CC2)c1	none
Clc1nssc1=Nc1ccc(Br)cc1	none (no result: HDAC3 inh, Pemphigus Ab inh, T cell HTS, LANA-H2B inh)
O=C(CNC(=O)c1ccc(Br)cc1)N=Nc1c(O)[nH]c2ccc([N+](=O)[O-])cc12	Pemphigus Ab inh 35
CCCN1CCN(CCCNC(=O)CN2C(=O)COc3ccc(C(C)(C)C)cc32)CC1	none (no result: HDAC3 inh, JMJD2C inh, T cell HTS, Arr AP2 block, LANA-H2B inh)
O=C(NC1CCS(=O)(=O)C1)c1cccnc1 (stereo not drawn)	T cell HTS 27 (no result: Pemphigus Ab inh, Arr AP2 block)
Cc1ccc(C)c(N=Nc2ccc(O)c3ncccc23)c1	Arr AP2 block 103
O=C(CSc1nc2ccccc2c(=O)n1Cc1ccc(C(=O)NC2CC2)cc1)NCc1ccco1	JMJD2C inh 61
O=S(=O)(c1ccc(=S)[nH]c1)N1CCOCC1	none
COc1ccc(OC/C(O)=C(\C#N)c2nc3ccccc3[nH]2)cc1	Pemphigus Ab inh 16
COc1ccc(F)cc1S(=O)(=O)NC1CCCC1	LANA-H2B inh 82
CCCN(CC(=O)Nc1ccccc1C)C(=O)c1ccc2ccccc2n1	none
CCCCN(CCCC)CCCN1CC(=O)N2[C@@H](Cc3c([nH]c4ccccc34)C2(C)C)C1=O	none
CC1(NC(=O)N2CCCCC2)CCS(=O)(=O)C1 (stereo not drawn)	LANA-H2B inh 19
CC(=O)Nc1ccc(SCC(=O)Nc2ccccc2N2CCOCC2)cc1	none
C/C(CCC1CC(C)(C)OC1=O)=N\NC(N)=S (stereo not drawn)	none (no result: Pemphigus Ab inh)
